Test results taken from ChEMBL document CHEMBL4312005, “Optimization of pyrrolizine-based Schiff bases with 4-thiazolidinone motif: Design, synthesis and investigation of cytotoxicity and anti-inflammatory potency” (Eur J Med Chem, 2020).
Values belong to the compound of their own block, whether it stands above or below them.

Experiments:
MCF7 [1] = experiment: Antiproliferative activity against human MCF7 cells assessed as reduction in cell growth incubated for 72 hrs by MTT assay; format: functional, cell-based; conditions: MCF7, 72 h
How it was run: (§1)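 MTT assay on MCF-7, A2780, HT29 and normal MRC5 fibroblast lines (ATCC) grown in DMEM with 10% FBS. Cells exposed to compounds for 72 h, then reduced MTT read at 570 nm.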

[2] = Selectivity index, ratio of IC50 for cytotoxicity against human MRC5 cells to IC50 for antiproliferative activity against human MCF7 cells; conditions: MRC5 cells versus MCF7 cells
[3] = Selectivity index, ratio of IC50 for cytotoxicity against human MRC5 cells to IC50 for antiproliferative activity against human HT-29 cells; conditions: MRC5 cells versus HT-29 cells
A2780 = experiment: Antiproliferative activity against human A2780 cells assessed as reduction in cell growth incubated for 72 hrs by MTT assay; format: functional, cell-based; conditions: A2780, 72 h; how it was run: as §1
MCF7 [4] = experiment: Antiproliferative activity against human MCF7 cells assessed as cell viability at 5 uM incubated for 48 hrs by MTT assay (reference value: 100 %); format: functional; conditions: MCF7, 48 h, read-out: Activity
How it was run: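 Preliminary single-dose screen by MTT assay. MCF-7 cells grown in DMEM/10% FBS were exposed to 5 μM compound for 48 h, and growth% was determined. Values are mean ± S.D., n = 6.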

HT-29 = experiment: Antiproliferative activity against human HT-29 cells assessed as reduction in cell growth incubated for 72 hrs by MTT assay; format: functional, cell-based; conditions: HT-29, 72 h; how it was run: as §1
[5] = biological target: Prostaglandin G/H synthase 1 (Homo sapiens, UniProt P23219); experiment: Inhibition of human COX1 using arachidonic acid as substrate incubated for 2 mins by ELISA method
[6] = Selectivity index, ratio of IC50 for cytotoxicity against human MRC5 cells to IC50 for antiproliferative activity against human A2780 cells; conditions: MRC5 cells versus A2780 cells
MRC5 = experiment: Cytotoxicity against human MRC5 cells assessed as reduction in cell growth incubated for 72 hrs by MTT assay; format: cell-based; conditions: MRC5, 72 h; how it was run: as §1
Rattus norvegicus [7] = experiment: Antiinflammatory activity against albino rats assessed as inhibition of carrageenan-induced paw edema at 0.5 mmol, po measured after 4 hrs relative to control; format: functional
How it was run: (§2)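 Carrageenan rat paw edema (Winter method) in male and female adult albino rats (100-140 g). […] Swelling inhibition expressed as % of control at 2-4 h after carrageenan injection.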

Rattus norvegicus [8] = experiment: Antiinflammatory activity against albino rats assessed as inhibition of carrageenan-induced paw edema at 0.5 mmol, po measured after 2 hrs relative to control; format: functional; how it was run: as §2
MCF7 [9] = experiment: Induction of apoptosis in human MCF7 cells assessed as necrotic cells at 1 uM incubated for 24 hrs by annexin V FITC and propidium iodide staining based flow cytometry (reference value: 4.1 to […]); format: functional
MCF7 [10] = experiment: Induction of apoptosis in human MCF7 cells assessed as late apoptotic cells at 1 uM incubated for 24 hrs by annexin V FITC and propidium iodide staining based flow cytometry (reference value: 0 to 2.5 %); format: functional
MCF7 [11] = experiment: Cell cycle arrest in human MCF7 cells assessed as G2/M phase accumulation at 1 uM incubated for 24 hrs by propidium iodide based flow cytometry (reference value: 17.2 to 26.8 %); format: functional
MCF7 [12] = experiment: Induction of apoptosis in human MCF7 cells assessed as necrotic cells at 5 uM incubated for 24 hrs by annexin V FITC and propidium iodide staining based flow cytometry (reference value: 4.1 to […]); format: functional
MCF7 [13] = experiment: Induction of apoptosis in human MCF7 cells assessed as early apoptotic cells at 10 uM incubated for 24 hrs by annexin V FITC and propidium iodide staining based flow cytometry (reference value: 0 to 9 %); format: functional
MCF7 [14] = experiment: Induction of apoptosis in human MCF7 cells assessed as necrotic cells at 10 uM incubated for 24 hrs by annexin V FITC and propidium iodide staining based flow cytometry (reference value: 4.1 to […]); format: functional
MCF7 [15] = experiment: Cell cycle arrest in human MCF7 cells assessed as G1 accumulation at 5 uM incubated for 24 hrs by propidium iodide based flow cytometry (reference value: 49.6 to 55.1 %); format: functional
MCF7 [16] = experiment: Induction of apoptosis in human MCF7 cells assessed as late apoptotic cells at 5 uM incubated for 24 hrs by annexin V FITC and propidium iodide staining based flow cytometry (reference value: 0 to 2.5 %); format: functional
MCF7 [17] = experiment: Cell cycle arrest in human MCF7 cells assessed as S phase accumulation at 5 uM incubated for 24 hrs by propidium iodide based flow cytometry (reference value: 17.3 to 28.5 %); format: functional
MCF7 [18] = experiment: Induction of apoptosis in human MCF7 cells assessed as late apoptotic cells at 10 uM incubated for 24 hrs by annexin V FITC and propidium iodide staining based flow cytometry (reference value: 0 to 2.5 %); format: functional
MCF7 [19] = experiment: Cell cycle arrest in human MCF7 cells assessed as G1 accumulation at 1 uM incubated for 24 hrs by propidium iodide based flow cytometry (reference value: 49.6 to 55.1 %); format: functional
MCF7 [20] = experiment: Induction of apoptosis in human MCF7 cells assessed as early apoptotic cells at 1 uM incubated for 24 hrs by annexin V FITC and propidium iodide staining based flow cytometry (reference value: 0 to 9 %); format: functional
MCF7 [21] = experiment: Cell cycle arrest in human MCF7 cells assessed as G2/M phase accumulation at 10 uM incubated for 24 hrs by propidium iodide based flow cytometry (reference value: 17.2 to 26.8 %); format: functional
MCF7 [22] = experiment: Induction of apoptosis in human MCF7 cells assessed as viable cells at 1 uM incubated for 24 hrs by annexin V FITC and propidium iodide staining based flow cytometry (reference value: 76 to 95.9 %); format: functional; conditions: MCF7, 24 h, read-out: Activity
MCF7 [23] = experiment: Cell cycle arrest in human MCF7 cells assessed as G1 accumulation at 10 uM incubated for 24 hrs by propidium iodide based flow cytometry (reference value: 49.6 to 55.1 %); format: functional
MCF7 [24] = experiment: Cell cycle arrest in human MCF7 cells assessed as subG1 accumulation at 10 uM incubated for 24 hrs by propidium iodide based flow cytometry (reference value: 0.6 to 3 %); format: functional
MCF7 [25] = experiment: Induction of apoptosis in human MCF7 cells assessed as viable cells at 10 uM incubated for 24 hrs by annexin V FITC and propidium iodide staining based flow cytometry (reference value: 76 to 95.9 %); format: functional; conditions: MCF7, 24 h, read-out: Activity
MCF7 [26] = experiment: Cell cycle arrest in human MCF7 cells assessed as subG1 accumulation at 5 uM incubated for 24 hrs by propidium iodide based flow cytometry (reference value: 0.6 to 3 %); format: functional
MCF7 [27] = experiment: Cell cycle arrest in human MCF7 cells assessed as S phase accumulation at 1 uM incubated for 24 hrs by propidium iodide based flow cytometry (reference value: 17.3 to 28.5 %); format: functional
MCF7 [28] = experiment: Cell cycle arrest in human MCF7 cells assessed as subG1 accumulation at 1 uM incubated for 24 hrs by propidium iodide based flow cytometry (reference value: 0.6 to 3 %); format: functional
MCF7 [29] = experiment: Cell cycle arrest in human MCF7 cells assessed as S phase accumulation at 10 uM incubated for 24 hrs by propidium iodide based flow cytometry (reference value: 17.3 to 28.5 %); format: functional
MCF7 [30] = experiment: Cell cycle arrest in human MCF7 cells assessed as G2/M phase accumulation at 5 uM incubated for 24 hrs by propidium iodide based flow cytometry (reference value: 17.2 to 26.8 %); format: functional
MCF7 [31] = experiment: Induction of apoptosis in human MCF7 cells assessed as viable cells at 5 uM incubated for 24 hrs by annexin V FITC and propidium iodide staining based flow cytometry (reference value: 76 to 95.9 %); format: functional; conditions: MCF7, 24 h, read-out: Activity
MCF7 [32] = experiment: Induction of apoptosis in human MCF7 cells assessed as early apoptotic cells at 5 uM incubated for 24 hrs by annexin V FITC and propidium iodide staining based flow cytometry (reference value: 0 to 9 %); format: functional

Chain of Prostaglandin G/H synthase 1 (P23219 whole entry): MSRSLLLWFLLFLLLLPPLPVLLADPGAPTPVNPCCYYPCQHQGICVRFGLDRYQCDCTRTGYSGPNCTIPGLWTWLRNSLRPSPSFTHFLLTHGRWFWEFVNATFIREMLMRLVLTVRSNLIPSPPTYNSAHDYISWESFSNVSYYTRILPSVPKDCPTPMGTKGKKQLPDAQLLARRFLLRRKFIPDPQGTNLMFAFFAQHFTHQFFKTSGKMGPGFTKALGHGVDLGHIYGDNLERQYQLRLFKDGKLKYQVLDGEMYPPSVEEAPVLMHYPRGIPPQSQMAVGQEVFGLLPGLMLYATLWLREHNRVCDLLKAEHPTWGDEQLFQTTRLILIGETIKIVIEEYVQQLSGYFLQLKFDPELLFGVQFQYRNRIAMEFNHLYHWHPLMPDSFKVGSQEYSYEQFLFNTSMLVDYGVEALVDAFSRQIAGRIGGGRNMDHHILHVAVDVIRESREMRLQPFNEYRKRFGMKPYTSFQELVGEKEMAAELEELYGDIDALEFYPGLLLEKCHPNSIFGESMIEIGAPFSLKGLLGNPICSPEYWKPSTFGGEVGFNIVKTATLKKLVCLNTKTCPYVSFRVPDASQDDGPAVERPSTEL

SMILES: CS(=O)(=O)CCNCc1ccc(-c2ccc3ncnc(Nc4ccc(OCc5cccc(F)c5)c(Cl)c4)c3c2)o1 [LAPATINIB]
IC50 (HT-29): 12.7 µM
IC50 (MRC5): 13.7 µM

SMILES: N#Cc1c(/N=C/c2ccco2)c(C(=O)Nc2ccc(Br)cc2)n2c1CCC2
Activity (MCF7 [9]): 11.4%
IC50 (MCF7 [1]): 6.89 µM
Activity (MCF7 [10]): 8.8%
Activity (MCF7 [11]): 22.1%
selectivity ratio [2]: 1 to 10
Activity (MCF7 [12]): 15.2%
Activity (MCF7 [13]): 7.2%
Activity (MCF7 [14]): 16.4%
Activity (MCF7 [15]): 25.5%
Activity (MCF7 [16]): 6.3%
Activity (MCF7 [17]): 53.6%
Activity (MCF7 [18]): 5.3%
Activity (MCF7 [19]): 24.5%
Activity (MCF7 [20]): 12.8%
Activity (MCF7 [21]): 23%
viability at 1 µM (MCF7 [22]): 67%
Activity (MCF7 [23]): 25%
selectivity ratio [3]: 1 to 10
Activity (MCF7 [24]): 0.4%
viability at 10 µM (MCF7 [25]): 71.2%
IC50 (A2780): 12.2 µM
inhibition (INH) (Rattus norvegicus [7]): 35.79%
inhibition (INH) (Rattus norvegicus [8]): 18.83%
Activity (MCF7 [26]): 0.4%
viability at 5 µM (MCF7 [4]): 64%
Activity (MCF7 [27]): 53.7%
Activity (MCF7 [28]): 1.1%
Activity (MCF7 [29]): 51.5%
IC50 (HT-29): 2.04 µM
Activity (MCF7 [30]): 21.8%
IC50 [5]: 13.2 µM
viability at 5 µM (MCF7 [31]): 67%
Activity (MCF7 [32]): 11.5%
selectivity ratio [6]: 1 to 10
IC50 (MRC5): 15.7 µM

SMILES: N#Cc1c(/N=C/c2cccnc2)c(C(=O)Nc2ccc(Br)cc2)n2c1CCC2
IC50 (MCF7 [1]): 11.3 µM
selectivity ratio [2]: 1 to 10
selectivity ratio [3]: 1 to 10
IC50 (A2780): 23 µM
viability at 5 µM (MCF7 [4]): 81%
IC50 (HT-29): 2.63 µM
IC50 [5]: > 100 µM
selectivity ratio [6]: 1 to 10
IC50 (MRC5): 25.6 µM

Now from value to compound, other results behind:

IC50 (MCF7 [1]): 9.41 µM
IC50 (A2780): 19.3 µM
IC50 (HT-29): 3.65 µM
IC50 [5]: > 100 µM
SMILES: N#Cc1c(/N=C/c2cccs2)c(C(=O)Nc2ccc(Br)cc2)n2c1CCC2
selectivity ratio [2]: 1 to 10
selectivity ratio [3]: 1 to 10
viability at 5 µM (MCF7 [4]): 77%
selectivity ratio [6]: 1 to 10
IC50 (MRC5): 23.1 µM

IC50 (MCF7 [1]): 0.21 µM
IC50 (A2780): 0.31 µM
IC50 (HT-29): 0.2 µM
IC50 [5]: > 100 µM
SMILES: CCC1SCC(=O)N1c1c(C#N)c2n(c1C(=O)Nc1ccc(Cl)cc1)CCC2 (centres undefined)
selectivity ratio [2]: 3 to 15
inhibition (INH) (Rattus norvegicus [7]): 32.48%
inhibition (INH) (Rattus norvegicus [8]): 21.76%
selectivity ratio [6]: 3 to 15
IC50 (MRC5): 0.91 µM

IC50 (MCF7 [1]): 0.84 µM
IC50 (A2780): 4.24 µM
IC50 (HT-29): 2.06 µM
IC50 [5]: 65.4 µM
SMILES: CCC1SCC(=O)N1c1c(C#N)c2n(c1C(=O)Nc1ccccc1)CCCC2 (centres undefined)
selectivity ratio [2]: 3 to 15
IC50 (MRC5): 11.1 µM

IC50 (MCF7 [1]): 6.03 µM
IC50 (A2780): 8.3 µM
IC50 (HT-29): 7.79 µM
IC50 [5]: > 100 µM
SMILES: N#Cc1c(/N=C/c2ccc(Cl)cc2)c(C(=O)Nc2ccc(Br)cc2)n2c1CCC2
selectivity ratio [2]: 2 to 52
selectivity ratio [3]: 2 to 52
viability at 5 µM (MCF7 [4]): 73%
selectivity ratio [6]: 2 to 52
IC50 (MRC5): 13.8 µM
